Screens (PubChem BioAssay)
SMARCA2 act: SMARCA2 (BRM) function activators, primary screen, cell-based, luminescence, high throughput; MG213 cells, MMTV-luciferase reporter, dexamethasone, overnight; 370,000 compounds, 1% hits; activation, % at 9.1 µM; AID 652017, 2013; in the data active = activation above about 7.8%;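 also: 0% = vehicle wells and 100% = reference activator wells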
ASAP1 GAP inh: inhibitors of human ASAP1 ArfGAP activity, primary screen, biochemical, fluorescence polarization; Arf-GAP with SH3 domain, ANK repeat and PH domain-containing protein 1 (Homo sapiens), …; ASAP1-stimulated ARF1 GTP hydrolysis, GDP FP detection; inhibition, % at 16.5 µM; 360,000 compounds, 0.19% hits; AID 624377, 2012; in the data active = inhibition above about 25%;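 also: 0% = vehicle with enzyme and substrate and 100% = no enzyme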
Target sequence (Q9ULH1 325-724 limits assumed): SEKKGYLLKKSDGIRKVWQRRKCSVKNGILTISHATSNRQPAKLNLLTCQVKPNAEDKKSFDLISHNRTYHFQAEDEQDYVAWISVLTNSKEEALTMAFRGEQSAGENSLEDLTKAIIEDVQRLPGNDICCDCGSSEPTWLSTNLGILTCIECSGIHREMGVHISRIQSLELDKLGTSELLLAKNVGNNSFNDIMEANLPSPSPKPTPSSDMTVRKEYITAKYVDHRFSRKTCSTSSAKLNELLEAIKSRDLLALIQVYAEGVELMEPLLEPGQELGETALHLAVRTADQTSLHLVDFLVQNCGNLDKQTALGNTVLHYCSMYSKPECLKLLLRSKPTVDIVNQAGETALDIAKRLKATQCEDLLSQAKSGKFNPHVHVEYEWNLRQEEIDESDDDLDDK
esBAF inh: Bmi1 luciferase reporter increase in mESCs, primary screen, esBAF inhibitor project, mouse ES cells, Bmi1 luciferase knock-in, single point; 24 h; 100% = twice the neutral-well signal; reporter increase, % at 12.5 µM; 350,000 compounds, 2% hits; in the data active = activation above about 40%;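 also: 0% = median of the plate's neutral control wells and 100% = double that signal; a rise in the Bmi1 reporter signal indicates esBAF inhibition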
ARFGAP1 inhibitor: inhibitors of rat ARFGAP1 GAP activity, primary screen, biochemical, fluorescence polarization, GDP tracer | ADP-ribosylation factor GTPase-activating protein 1 (Rattus norvegicus), Q62848 | Arfgap1-stimulated ARF1 GTP hydrolysis, GDP FP detection | inhibition, % at 16.5 µM | 360,000 compounds, 0.26% hits;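 active = inhibition above a per-plate limit, mean inhibition of low control wells plus 3 SD, cut at about 25% in these data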;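 also: 0% = DMSO wells with enzyme and 100% = wells lacking Arfgap1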
Target sequence (Q62848 1-136 limits assumed): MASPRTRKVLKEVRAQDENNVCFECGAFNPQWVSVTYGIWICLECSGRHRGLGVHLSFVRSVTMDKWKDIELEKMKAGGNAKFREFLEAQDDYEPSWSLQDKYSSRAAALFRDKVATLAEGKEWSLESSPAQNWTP
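System: truncated rat Arfgap1 GAP domain / Benchmarks: high control wells lacking Arfgap1, low control full reaction with DMSO / Times: compound-enzyme preincubation 20 min, reaction 120 min, detection 60 min, 25 °C / Repeats: one replicate per compound / Also added: human ARF1(Δ1-17)-GTP substrate / Measured by: Tracer-displacement fluorescence polarization with EDTA stop, 620/688 nm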
Numbers without * were called inactive; nt = no result given. Shown are actives, neighbours in structure and some others; about 2.6% of the full set was active somewhere.

SMILES	SMARCA2 act	ASAP1 GAP inh	esBAF inh	ARFGAP1 inhibitor
O=C(Nc1ccc(Cl)cc1)c1ccc(CN2CCc3ccccc3C2)cc1	-2.6	6.3	48.8*	2.8
CC1(C)CC(=O)c2cnc(N3CCc4ccccc4C3)nc2C1	6.4	-6.7	68.6*	7.9
C[C@@H]1CN([C@@H](C)CO)C(=O)CCCn2nncc2CO[C@H]1CN(C)S(=O)(=O)c1cn(C)cn1	-3.0	-4.9	-1.0	0.8
CCN(C(=O)c1ccco1)c1nc(-c2ccc(OC)cc2)cs1	2.4	-7.4	81.2*	-0.1
COCc1cn(CC[C@H]2CC[C@@H](NC(=O)Nc3ccc(F)cc3)[C@H](CO)O2)nn1	nt	nt	1.1	nt
Cc1ccc(C(=O)Nc2ccc3c(c2)CCC3)cc1S(=O)(=O)N1CCOCC1	3.1	5.6	62.4*	6.0
Clc1ccc(-c2c[nH]c3ccccc23)nn1	2.2	-9.6	26.9	1.6
Cn1cc(CNC(=O)c2cc(COc3ccc4c(c3)CCCC4)on2)cn1	-1.8	-3.2	4.3	-4.7
Cc1cccc(NC(=O)c2sc3nc(-c4ccccc4)cn3c2C)n1	-0.6	4.9	51.2*	5.4
NC(=O)c1oc2ccccc2c1NC(=O)c1nc2ccccc2s1	3.9	20.5	62.9*	13.2
CC(=O)c1cccc(NC(=O)NCc2ccc3c(c2)OCO3)c1	-0.8	2.7	4.5	10.4
COc1ccc(CN2C[C@@H](C)[C@H](OC)CN(C)C(=O)c3ccc(NC(=O)c4nc5ccccc5s4)cc3OC[C@H]2C)cc1	nt	nt	63.8*	nt
COc1ccccc1NC(=O)N1C[C@@H](O)COC[C@H]2O[C@@H](CC(=O)NCCc3ccccc3)CC[C@@H]21	nt	nt	-0.6	nt
CCCC#Cc1cnc2c(c1)C(=O)N([C@H](C)CO)C[C@@H](C)[C@H](CN(C)C(=O)Cc1ccncc1)O2	nt	nt	-2.7	nt
COc1nnc(-c2ccc(N3CCOCC3)c(NC(C)=O)c2)c2ccccc12	1.1	3.7	-5.4	-9.9
COc1cccc(OCc2cc(C(=O)N3CCN(c4ccccc4O)CC3)no2)c1	2.2	-2.8	48.7*	1.3
O=C(c1ccccc1F)N1CC[C@@H]2[C@H]1c1cc(C#Cc3ccccc3F)ccc1N[C@@H]2CO	nt	nt	0.6	nt
CC1CC1C(=O)OCc1cc(=O)n2cc(Br)ccc2n1 (configuration not stated)	3.3	5.0	46.9*	7.3
CN(C)c1ccc(NC(=O)CN2CCc3ccccc3C2)cc1	6.5	-5.2	43.8*	8.7
O=C(c1ccc2ccccc2c1O)N1CCCCC1	2.6	4.8	56.2*	-7.5
O=C(Nc1ccc2c(c1)OCO2)c1ccc2nc[nH]c2c1	6.0	0.7	48.6*	2.5
O=C(NC[C@H]1N[C@H](CO)[C@@H]1c1ccc(-c2ccccc2F)cc1)c1ccccc1	nt	nt	-7.1	nt
CN(C)c1ccc2c(c1)[C@@H]1C[C@H](CC(=O)NCC3CC3)O[C@@H](CO)[C@@H]1O2	nt	nt	0.3	nt
COc1cccc(C2=CC(c3cccc(OC)c3OC)n3nnnc3N2)c1 (configuration not stated)	1.1	1.6	47.4*	-4.5
COc1ccc(C2CC(=O)c3cc(OC)ccc3O2)cc1 (configuration not stated)	0.5	-12.4	52.2*	-1.6
SMILES	SMARCA2 act	ASAP1 GAP inh	esBAF inh	ARFGAP1 inhibitor
COc1ccc(C(=O)NNC2CC(=O)N(Cc3ccccc3)C2=O)cc1OC (configuration not stated)	7.9*	-2.8	-0.2	8.9
Cc1ccc(COc2ccc(/C=N/O)cc2)cc1	5.2	0.5	nt	1.9
CC(=O)c1c(C)[nH]c(C(=O)Nc2ccc(Cl)cc2)c1C	1.8	10.8	60.2*	12.4
Cn1c(SCc2ccccc2)nnc1-c1ccc2c(c1)OCO2	3.7	10.6	51.7*	7.5
O=C(Cc1ccc(Cl)cc1)N1CCc2ccccc2C1	-2.6	2.5	46.3*	-1.5
CCCCc1c(C)c2ccc(OCC(C)=O)cc2oc1=O	4.5	-4.1	62.6*	-0.2
Cc1ccc(CNc2ncnc3c2cnn3-c2ccccc2)cc1	0.1	2.5	9.8	-4.2
O=C1c2ccccc2C(=O)N1CCC1=CCCCC1	2.6	-8.2	54.2*	3.8
CNC[C@@H]1OCCCC[C@H](C)Oc2ccc(NS(=O)(=O)c3c(C)noc3C)cc2C(=O)N([C@H](C)CO)C[C@@H]1C	nt	nt	5.9	nt
Cc1ccc(S(=O)(=O)CCC(=O)NCCN2C(=O)S/C(=C\c3ccccc3)C2=O)cc1	4.9	-5.7	44.7*	3.4
S=C(Nc1ccccc1Cl)N1CCC(c2ccccc2)C1 (configuration not stated)	-1.7	-6.1	nt	-0.6
Cc1ccc(-c2[nH]n3c(=O)c4c(nc3c2C)CCCC4)cc1	1.0	0.4	53.4*	5.8
COCC(=O)NC[C@H]1N[C@H](CO)[C@@H]1c1ccc(-c2ccccc2F)cc1	nt	nt	-8.1	nt
O=C(Cc1ccc(Br)cc1)N1CCCCCC1	-2.1	0.4	56.8*	-11.5
COc1ccc(C(=O)OCC(=O)c2ccc[nH]2)cc1	-1.8	-7.5	51.3*	5.4
c1ccc(-c2cnc(C3CCCCC3)o2)cc1	-1.3	-5.5	52.8*	15.3
Cc1nn2cc(-c3ccc(-c4ccccc4)cc3)nc2s1	-2.1	14.4	-42.4	7.0
O=C(C[C@H]1CC[C@@H]2[C@H](COC[C@H](O)CN2Cc2ccc(Oc3ccccc3)cc2)O1)N1CCOCC1	nt	nt	18.3	nt
CCC(CO)Nc1ccn2nc(-c3cccc(Cl)c3)cc2n1 (configuration not stated)	2.1	1.2	72.3*	-5.1
C=CCNc1ncnc2c1cnn2-c1cccc(C)c1	3.0	5.3	17.9	-0.7
O=C(Nc1ccc(N2CCOCC2)c(Cl)c1)c1cccnc1Cl	0.9	8.0	15.2	4.1
Clc1ccc2[nH]c(-c3ccccc3)cc2c1	3.1	9.6	60.1*	19.7
O=C(NCC1CC1)c1cccs1	-1.4	2.5	nt	16.0
CC(C)NC(=O)N(C)C[C@H]1OCCCC[C@@H](C)Oc2ccc(NS(=O)(=O)c3cn(C)cn3)cc2C(=O)N([C@@H](C)CO)C[C@@H]1C	nt	nt	-4.9	nt
COc1ccc(N(C)C(=O)Nc2ccc3nsnc3c2)cc1	-3.3	8.2	7.7	-4.3
COC(=O)c1ccc(OS(=O)(=O)N(C)C)cc1	6.7	9.5	48.8*	5.7
N#CCC(=O)N/N=C\c1ccccc1OC/C=C/c1ccccc1	0.1	2.4	63.8*	-7.3
CN(C)c1ccc2c(c1)[C@@H]1C[C@@H](CC(=O)NCCc3ccccc3)O[C@@H](CO)[C@@H]1O2	nt	nt	-2.2	nt
NC(=O)C1CCN(c2nc(-c3ccccc3F)cs2)CC1	6.8	6.3	38.1	0.2
C[C@H](CO)N1C[C@H](C)[C@@H](CN(C)C)Oc2ccc(NS(=O)(=O)c3ccccc3)cc2C1=O	nt	nt	-3.1	nt
